Measurements taken from ChEMBL document CHEMBL1144702, “Synthesis and structure-activity relationship studies on tryprostatin A, an inhibitor of breast cancer resistance protein” (Bioorg Med Chem, 2008).
Activity calls are given as the source filed them. No cut-off for these calls is given here.

Key:
[1] = Antiproliferative activity against mouse tsFT210 cells after 48 hrs by WST-8 assay; assay type: functional, cell-based; conditions: tsFT210, 48 h
In short: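 tsFT210 cells (temperature-sensitive cdc2 mutant from mouse mammary carcinoma FM3A), kept in RPMI 1640 with 10% fetal calf serum at 32 °C; exponentially growing cells exposed to compound at 32 °C for 48 h, then WST-8 added for 4 h at 37 °C; absorbance at 450 nm read to estimate cell number; IC50 reported.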

SR = experiment: Cytotoxicity against human SR cells; assay type: functional
COLO 205 = experiment: Cytotoxicity against human COLO205 cells; assay type: functional
[2] = Inhibition of tubulin polymerization in presence of microtubule-associated proteins at 60 uM
In short: (§1)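 Tubulin containing MAPs in PME buffer (100 mM PIPES pH 6.9, 2 mM EGTA, 1 mM MgSO4) with GTP and drug in DMSO, tubulin added last; 37 °C, absorbance change at 351 nm over 10 min. Drug concentration varied across runs for delta absorbance versus concentration curves; colchicine standard curves made for each tubulin batch.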

BT-549 = experiment: Cytotoxicity against human BT549 cells; assay type: functional
[3] = Cytotoxicity against human […]; assay type: functional
UO-31 = experiment: Cytotoxicity against human UO31 cells; assay type: functional
HOP-92 = experiment: Cytotoxicity against human HOP92 cells; assay type: functional
[4] = Cytotoxicity against human H520 cells at 100 uM after 72 hrs by Cell Titer 96 Aqueous Non-Radioactive assay; assay type: functional; conditions: NCI-H520, 72 h, read-out: Inhibition
In short: (§2)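 MCF7, NCI-H520 or PC-3 cells (RPMI-1640, 10% FBS) plated 1 × 10^4/well, 24 h at 37 °C, exposed 72 h to drug at 10 or 100 μM in DMSO or EtOH vehicle (controls usually 0.2%). Survival by MTS/PMS formazan absorbance at 490 nm, plate blank subtracted, as percent of vehicle wells; quadruplicate; etoposide or m-AMSA positive controls.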

PC-3 [5] = experiment: Cytotoxicity against human PC3 cells at 100 uM after 72 hrs by Cell Titer 96 Aqueous Non-Radioactive assay; assay type: functional; conditions: PC-3, 72 h, read-out: Inhibition; in short: as §2
IGROV-1 = experiment: Cytotoxicity against human IGROV1 cells; assay type: functional
K562 = experiment: Cytotoxicity against human K562 cells; assay type: functional
CCRF-CEM = experiment: Cytotoxicity against human CCRF-CEM cells; assay type: functional
HT-29 = experiment: Cytotoxicity against human HT29 cells; assay type: functional
[6] = Cytotoxicity against human H520 cells at 10 uM after 72 hrs by Cell Titer 96 Aqueous Non-Radioactive assay; assay type: functional; conditions: NCI-H520, 72 h, read-out: Inhibition; in short: as §2
RPMI-8226 = experiment: Cytotoxicity against human RPMI8226 cells; assay type: functional
LOX IMVI = experiment: Cytotoxicity against human LOX IMVI cells; assay type: functional
MCF7 [7] = experiment: Cytotoxicity against human MCF7 cells at 100 uM after 72 hrs by Cell Titer 96 Aqueous Non-Radioactive assay; assay type: functional; conditions: MCF7, 72 h, read-out: Inhibition; in short: as §2
PC-3 [8] = experiment: Cytotoxicity against human PC3 cells after 72 hrs by Cell Titer 96 Aqueous Non-Radioactive assay; assay type: functional; conditions: PC-3, 72 h
In short: (§3)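 MCF7, NCI-H520 and PC-3 cells in RPMI-1640 + 10% FBS, 2 mM L-glutamine, 0.1 mM non-essential amino acids; 1 × 10^4 cells/well, 24 h at 37 °C, then drug in DMSO or EtOH (<1%) for 72 h. Cells under 50% survival at 100 μM retested over further concentrations for GI50. MTS/PMS read at 490 nm, blank subtracted, versus vehicle wells; quadruplicate or more.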

MCF7 [9] = experiment: Cytotoxicity against human MCF7 cells after 72 hrs by Cell Titer 96 Aqueous Non-Radioactive assay; assay type: functional; conditions: MCF7, 72 h; in short: as §3
OVCAR-3 = experiment: Cytotoxicity against human OVCAR-3 cells; assay type: functional
EKVX = experiment: Cytotoxicity against human EKVX cells; assay type: functional
MOLT-4 = experiment: Cytotoxicity against human MOLT4 cells; assay type: functional
DU-145 = experiment: Cytotoxicity against human DU145 cells; assay type: functional
[10] = Cytotoxicity against human HL60 (TB) cells; assay type: functional; conditions: HL-60
MCF7 [11] = experiment: Cytotoxicity against human MCF7 cells at 10 uM after 72 hrs by Cell Titer 96 Aqueous Non-Radioactive assay; assay type: functional; conditions: MCF7, 72 h, read-out: Inhibition; in short: as §2
PC-3 [12] = experiment: Cytotoxicity against human PC3 cells at 10 uM after 72 hrs by Cell Titer 96 Aqueous Non-Radioactive assay; assay type: functional; conditions: PC-3, 72 h, read-out: Inhibition; in short: as §2
[13] = Inhibition of tubulin polymerization in presence of microtubule-associated proteins; in short: as §1
[14] = Cell cycle arrest in mouse tsFT210 cells assessed as accumulation at G2/M phase at 100 uM after 18 hrs by flow cytometry; assay type: functional, cell-based
In short: (§4)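 Synchronous-culture assay: tsFT210 cells seeded at 1x10^5 cells/mL, preincubated 1 h at 32 °C, then incubated with compound 18 h at 32 °C; morphology checked by microscopy; DNA content by flow cytometry after staining with 50 μg/mL propidium iodide, 0.1% sodium citrate, 0.2% NP-40; nuclei/chromosomes stained with Hoechst 33258 after KCl swelling and Carnoy fixation.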

[15] = Cell cycle arrest in mouse tsFT210 cells assessed as accumulation at G1 phase at 100 uM after 18 hrs by flow cytometry; assay type: functional, cell-based; in short: as §4
[16] = target: DNA topoisomerase 2-alpha (Homo sapiens) (UniProt P11388); experiment: Inhibition of topoisomerase 2 assessed as relaxation of supercoiled DNA at 100 uM
DNA topoisomerase 2-alpha (Homo sapiens), sequence (P11388 whole entry): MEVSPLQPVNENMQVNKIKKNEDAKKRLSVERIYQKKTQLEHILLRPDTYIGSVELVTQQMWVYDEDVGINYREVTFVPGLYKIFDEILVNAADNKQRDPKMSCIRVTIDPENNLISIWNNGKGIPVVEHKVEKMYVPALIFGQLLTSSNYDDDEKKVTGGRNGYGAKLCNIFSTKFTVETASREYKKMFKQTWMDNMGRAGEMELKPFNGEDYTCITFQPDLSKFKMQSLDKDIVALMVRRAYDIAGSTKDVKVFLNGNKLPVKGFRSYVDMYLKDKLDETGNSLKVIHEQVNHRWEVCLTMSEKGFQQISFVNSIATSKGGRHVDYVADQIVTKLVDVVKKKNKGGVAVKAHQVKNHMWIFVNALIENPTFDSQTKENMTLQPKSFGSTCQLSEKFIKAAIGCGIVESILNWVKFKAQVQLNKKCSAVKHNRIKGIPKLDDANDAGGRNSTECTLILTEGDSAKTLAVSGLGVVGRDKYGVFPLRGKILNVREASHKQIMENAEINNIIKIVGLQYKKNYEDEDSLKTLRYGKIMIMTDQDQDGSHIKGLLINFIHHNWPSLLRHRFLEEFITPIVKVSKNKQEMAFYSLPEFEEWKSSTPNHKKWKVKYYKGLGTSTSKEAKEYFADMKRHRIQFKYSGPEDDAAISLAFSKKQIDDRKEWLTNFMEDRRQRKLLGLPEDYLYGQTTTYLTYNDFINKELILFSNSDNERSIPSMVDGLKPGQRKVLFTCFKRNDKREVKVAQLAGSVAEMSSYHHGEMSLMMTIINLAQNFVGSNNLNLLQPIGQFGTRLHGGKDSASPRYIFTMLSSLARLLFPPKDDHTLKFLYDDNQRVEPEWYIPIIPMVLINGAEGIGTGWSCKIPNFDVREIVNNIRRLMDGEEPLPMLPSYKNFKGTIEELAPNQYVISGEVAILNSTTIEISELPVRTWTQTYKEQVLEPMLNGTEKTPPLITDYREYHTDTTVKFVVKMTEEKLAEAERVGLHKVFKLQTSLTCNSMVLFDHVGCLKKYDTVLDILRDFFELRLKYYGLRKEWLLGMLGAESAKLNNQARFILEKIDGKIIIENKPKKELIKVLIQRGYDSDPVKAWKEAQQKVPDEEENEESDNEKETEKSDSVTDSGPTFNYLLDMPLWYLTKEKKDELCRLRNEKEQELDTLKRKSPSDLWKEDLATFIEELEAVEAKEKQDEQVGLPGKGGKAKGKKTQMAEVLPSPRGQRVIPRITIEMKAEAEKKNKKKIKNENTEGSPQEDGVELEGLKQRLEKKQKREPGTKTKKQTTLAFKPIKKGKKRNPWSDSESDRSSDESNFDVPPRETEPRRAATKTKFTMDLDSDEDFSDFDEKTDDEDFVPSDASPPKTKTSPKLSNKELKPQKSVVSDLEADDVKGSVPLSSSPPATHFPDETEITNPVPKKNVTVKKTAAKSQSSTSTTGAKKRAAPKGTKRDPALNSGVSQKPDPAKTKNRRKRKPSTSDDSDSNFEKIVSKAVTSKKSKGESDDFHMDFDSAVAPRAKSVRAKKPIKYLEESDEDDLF

COc1ccc2c(C[C@@H]3NC(=O)[C@@H]4CCCN4C3=O)c(Br)[nH]c2c1
IC50 [1]: 96 µM

COc1ccc2c(C[C@@H]3NC(=O)[C@H]4CCCN4C3=O)c(CC=C(C)C)[nH]c2c1
GI50 (SR): 76.9 µM | GI50 (COLO 205): > 100 µM | inhibition [2]: < 2% | GI50 (BT-549): > 100 µM | GI50 [3]: > 100 µM | GI50 (UO-31): > 100 µM | GI50 (HOP-92): 16.8 µM | cell survival (% of vehicle control) at 100 µM [4]: 98.5% | percent cell survival at 100 µM (PC-3 [5]): > 100% | GI50 (IGROV-1): 50 µM | GI50 (K562): > 100 µM | GI50 (CCRF-CEM): 99.4 µM | GI50 (HT-29): 40.3 µM | percent cell survival relative to vehicle at 10 µM [6]: 99.3% | GI50 (RPMI-8226): 92 µM | GI50 (LOX IMVI): > 100 µM | cell survival (% of vehicle control) at 100 µM (MCF7 [7]): 99% | GI50 (PC-3 [8]): > 100 µM | GI50 (MCF7 [9]): > 100 µM | GI50 (OVCAR-3): 85.5 µM | GI50 (EKVX): > 100 µM | GI50 (MOLT-4): > 100 µM | GI50 (DU-145): > 100 µM | GI50 [10]: > 100 µM | cell survival (% of vehicle control) at 10 µM (MCF7 [11]): > 100% | percent cell survival relative to vehicle control at 10 µM (PC-3 [12]): > 100%

COc1ccc2c(C[C@@H]3NC(=O)[C@H](C(C)C)NC3=O)c[nH]c2c1
IC50 [1]: > 100 µM

CC(C)=CCc1[nH]c2ccccc2c1C[C@@H]1NC(=O)[C@@H]2CCCN2C1=O [TRYPROSTATIN B]
GI50 (SR): 50.6 µM | GI50 (COLO 205): > 100 µM | GI50 (BT-549): 58.2 µM | GI50 [3]: > 100 µM | GI50 (UO-31): > 100 µM | GI50 (HOP-92): 43.1 µM | IC50 [13]: > 700 µM | cell survival (% of vehicle control) at 100 µM [4]: 60.5% | percent cell survival at 100 µM (PC-3 [5]): 68.9% | GI50 (IGROV-1): > 100 µM | GI50 (K562): 56.1 µM | GI50 (CCRF-CEM): > 100 µM | percent cell survival relative to vehicle at 10 µM [6]: 77.6% | GI50 (RPMI-8226): > 100 µM | GI50 (LOX IMVI): > 100 µM | cell survival (% of vehicle control) at 100 µM (MCF7 [7]): 66.7% | GI50 (PC-3 [8]): > 100 µM | GI50 (MCF7 [9]): > 100 µM | GI50 (OVCAR-3): > 100 µM | GI50 (EKVX): > 100 µM | GI50 (MOLT-4): > 100 µM | GI50 (DU-145): > 100 µM | GI50 [10]: > 100 µM | cell survival (% of vehicle control) at 10 µM (MCF7 [11]): 88.2% | percent cell survival relative to vehicle control at 10 µM (PC-3 [12]): 95.5%

COc1ccc2c(C[C@@H]3NC(=O)[C@@H]4CCCN4C3=O)cn(C)c2c1
IC50 [1]: > 100 µM

CC(C)=CCc1[nH]c2cc(N=[N+]=[N-])ccc2c1C[C@@H]1NC(=O)[C@@H]2CCCN2C1=O
Activity [14]: Active | IC50 [1]: 60 µM | Activity [15]: Active

COc1ccc2c(C[C@@H]3NC(=O)[C@@H]4CCCN4C3=O)cn(Cc3ccccc3)c2c1
IC50 [1]: 46 µM | Activity [15]: Active

C=CCc1[nH]c2cc(OC)ccc2c1C[C@@H]1NC(=O)[C@@H]2CCCN2C1=O
Activity [14]: Active | IC50 [1]: 60 µM | Activity [15]: Active

COc1ccc2c(C[C@H]3NC(=O)[C@H]4CCCN4C3=O)c(CC=C(C)C)[nH]c2c1
GI50 (SR): > 25 µM | GI50 (COLO 205): > 25 µM | GI50 (BT-549): > 25 µM | GI50 [3]: > 25 µM | GI50 (UO-31): > 25 µM | GI50 (HOP-92): 23.1 µM | IC50 [13]: > 700 µM | cell survival (% of vehicle control) at 100 µM [4]: 75.2% | percent cell survival at 100 µM (PC-3 [5]): 83.7% | GI50 (IGROV-1): > 25 µM | GI50 (K562): > 25 µM | GI50 (CCRF-CEM): > 25 µM | percent cell survival relative to vehicle at 10 µM [6]: 81.7% | GI50 (RPMI-8226): > 25 µM | GI50 (LOX IMVI): > 25 µM | cell survival (% of vehicle control) at 100 µM (MCF7 [7]): > 100% | GI50 (PC-3 [8]): > 25 µM | GI50 (MCF7 [9]): > 25 µM | GI50 (OVCAR-3): > 25 µM | GI50 (EKVX): > 25 µM | GI50 (MOLT-4): > 25 µM | GI50 (DU-145): > 25 µM | GI50 [10]: > 25 µM | cell survival (% of vehicle control) at 10 µM (MCF7 [11]): > 100% | Activity [16]: inactive | percent cell survival relative to vehicle control at 10 µM (PC-3 [12]): > 100%

COc1cc2c(c(OC)c1OC)-c1ccc(OC)c(=O)cc1[C@@H](NC(C)=O)CC2 [COLCHICINE]
IC50 [13]: 44.9 µM

CC(C)=CCc1[nH]c2cc(N=C=S)ccc2c1C[C@@H]1NC(=O)[C@@H]2CCCN2C1=O
Activity [14]: Active | IC50 [1]: 50 µM | Activity [15]: Active

COc1ccc2c(C[C@@H]3NC(=O)[C@H](Cc4ccccc4)NC3=O)c(CC=C(C)C)[nH]c2c1
IC50 [1]: 10 µM
